In article PMC10693930 (Biochemistry, 2023):

Columns and labels:
Assay type in all cases: biochemical
WT SaPC [1] = biological target: T1, WT SaPC (Staphylococcus aureus, UniProt A0A0H3JRU9); experiment: Pyruvate carboxylation assay; details: for EC50: Ka (apparent activation constant)
K411A SaPC [2] = biological target: T2, K411A SaPC (Staphylococcus aureus, UniProt A0A0H3JRU9, K411A); experiment: Pyruvate carboxylation assay
WT SaPC [3] = biological target: T1, WT SaPC; experiment: ADP phosphorylation assay
K46A SaPC [4] = biological target: T3, K46A SaPC (Staphylococcus aureus, UniProt A0A0H3JRU9, K46A); experiment: Pyruvate carboxylation assay
K411A SaPC [5] = biological target: T2, K411A SaPC; experiment: ADP phosphorylation assay
R21A SaPC [6] = biological target: T4, R21A SaPC (Staphylococcus aureus, UniProt A0A0H3JRU9, R21A); experiment: Pyruvate carboxylation assay
E418A SaPC [7] = biological target: T5, E418A SaPC (Staphylococcus aureus, UniProt A0A0H3JRU9, E418A); experiment: Pyruvate carboxylation assay; details: up to 4 mM acetyl-CoA and 30 mM CoA
E418A SaPC [8] = biological target: T5, E418A SaPC; experiment: Pyruvate carboxylation inhibition assay with CT domain inhibitors
R21A SaPC [9] = biological target: T4, R21A SaPC; experiment: as above; details: 2.5 mM acetyl-CoA vs none
K46A SaPC [10] = biological target: T3, K46A SaPC; experiment: as above; details: 2.5 mM acetyl-CoA vs none
WT SaPC [11] = biological target: T1, WT SaPC; experiment: Pyruvate carboxylation inhibition assay with CT domain inhibitors
Outline: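 WT SaPC (5 μg/mL) was pre-incubated with inhibitor and acetyl-CoA, and the reaction was started with 10× substrate mix (final 25 mM NaHCO3, 2.5 mM ATP, 12 mM pyruvate). MDH-coupled (10 U/mL MDH, 0.12 mM NADH); change in A340 monitored. Inhibitor 0–1 mM or 0–50 mM by compound. MDH-only controls. Triplicate; SD of three trials.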

[12] = Acyl-CoA + 20 mM L-aspartate, Table 1

SMILES	h (Hill coefficient) (WT SaPC [1]; [12])	h (Hill coefficient) (WT SaPC [1]; Acyl-CoA alone, Table 1)	EC50 (WT SaPC [1]; [12]) [µM]	EC50 (WT SaPC [1]; WT SaPC, Table 2 series) [µM]	increase of apparent Ka in the presence of L-aspartate (WT SaPC [1]; WT SaPC, 20 mM L-aspartate vs none)	EC50 (K411A SaPC [2]) [µM]	EC50 (WT SaPC [3]) [µM]	EC50 (K46A SaPC [4]) [µM]	EC50 (K411A SaPC [5]) [µM]	EC50 (R21A SaPC [6]) [µM]	activation of pyruvate carboxylation (E418A SaPC [7])	inhibition of pyruvate carboxylation (E418A SaPC [8])	change of inhibition in the presence of acetyl-CoA (E418A SaPC [8]; 500 μM acetyl-CoA)	increase in the IC50 for oxalate inhibition (R21A SaPC [9]) [fold]	increase in the IC50 for oxalate inhibition (K46A SaPC [10]) [fold]	change of potency in the presence of acetyl-CoA (WT SaPC [11]; SaPC, CT domain inhibitors)	increase in the IC50 for oxalate inhibition (WT SaPC [11]; WT SaPC, acetyl-CoA at ~7 times the Ka value (10 μM, Figure 6C))	increase in the IC50 for oxalate inhibition (WT SaPC [11]; WT SaPC, in the presence of CoA (500 μM, Figure 6B))	change of the IC50 for oxalate inhibition (WT SaPC [11]; WT SaPC, in the presence of L-aspartate (5 mM, Figure 6B))	increase in the IC50 for oxalate inhibition (WT SaPC [11]; WT SaPC, saturating acetyl-CoA vs none) [fold]
CC(C)(COP(=O)(O)OP(=O)(O)OC[C@H]1O[C@@H](n2cnc3c(N)ncnc32)[C@H](O)[C@@H]1OP(=O)(O)O)[C@@H](O)C(=O)NCCC(=O)NCCS [CoA]	1.8 ± 0.2	1.4 ± 0.2	130 ± 10	49 ± 7	~ 4 fold	100 ± 4.8	320 ± 30	1500 ± 100	420 ± 30	1800 ± 53	unresponsive to activation									
O=C(O)C(=O)O [oxalate]												inhibited	unchanged	8	8	significantly reduced potency	~ 6 fold	~ 13 fold	did not alter	> 20
